From PubChem
PHOSPHO1 inh: PubChem AID 1565. recombinant PHOSPHO1, absorbance phosphatase assay. Phosphoethanolamine/phosphocholine phosphatase (Homo sapiens), Q8TCT1. actives 1.1% (n = 290,000). inhibition, % at 13.3 µM; in the data active = inhibition above about 60%
Target sequence (Q8TCT1 whole entry, looked up): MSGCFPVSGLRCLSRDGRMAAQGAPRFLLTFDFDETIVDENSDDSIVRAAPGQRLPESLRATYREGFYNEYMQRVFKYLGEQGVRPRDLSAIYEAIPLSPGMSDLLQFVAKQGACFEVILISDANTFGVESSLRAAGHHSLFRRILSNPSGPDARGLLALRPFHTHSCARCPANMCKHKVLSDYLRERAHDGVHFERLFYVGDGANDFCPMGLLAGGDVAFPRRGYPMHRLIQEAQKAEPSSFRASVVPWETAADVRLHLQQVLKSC
VIM-2 inhibitor: VIM-2 metallo-beta-lactamase inhibitors, primary screen, biochemical, epi-absorbance readout, Pseudomonas aeruginosa enzyme; inhibition, % at 5.6 µM; purified VIM-2, nitrocefin hydrolysis, epi-absorbance fluorescence; actives 0.89% (n = 290,000);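 active = inhibition above the mean of all tested compounds plus 3 SD, cutoff set per screening run, cut at about 7.5% in these data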;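 note: red hydrolysis product quenches plate fluorescence so inhibitors raise well fluorescence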
IMP-1 inh-1: IMP-1 metallo-beta-lactamase inhibitors, primary screen, biochemical, epi-absorbance readout, Pseudomonas aeruginosa enzyme; metallo-beta-lactamase IMP-1 (Pseudomonas aeruginosa); purified IMP-1, nitrocefin hydrolysis, epi-absorbance fluorescence; inhibition, % at 5.6 µM; actives 0.45% (n = 290,000);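 active = inhibition above the mean plus 3 SD of all compounds in the same screening run, cut at about 4.5% in these data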
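Assay system: purified recombinant IMP-1 beta-lactamase. Input: IMP-1 0.2 nM before substrate addition. Buffer or medium: Zinc- and detergent-supplemented HEPES buffer, pH 7.1. Schedule: 25 °C, 15 min preincubation, 25 min reaction. Signal: Epi-absorbance fluorescence, 480 nm excitation, 530 nm emission. Evaluation: percent inhibition from optical density relative to buffer-blank wells.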
HCV NS3 hel inh: inhibitors of HCV NS3 helicase, primary screen, biochemical, Cy5 molecular beacon fluorescence; Hepatitis C virus NS3 helicase; NS3 helicase DNA unwinding; inhibition, % at 10.9 µM; actives 0.56% (n = 290,000); AID 1800, 2009;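 active = inhibition above the mean of all tested compounds plus 3 SD, set per campaign, cut at about 35% in these data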
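Test system: hepatitis C virus NS3 helicase domain fragment enzyme. Also added: annealed dual-labelled DNA beacon duplex, ATP-started. Timing: 60 min unwinding reaction at 25 °C after ATP addition. Technique: Cy5 fluorescence. Measure: % inhibition of unwinding.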
HCV core dimer: inhibitors of HCV core protein dimerization, primary screen, biochemical, TR-FRET, high-throughput | TR-FRET GST/Flag-core106 dimerization, 1536-well | inhibition, % at 5 µM | actives 0.33% (n = 300,000);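 active = inhibition above the mean of all tested compounds plus 3 SD, set per screening campaign, cut at about 45% in these data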
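test system = GST/Flag-tagged HCV core106 proteins | probe or stimulus = Eu donor and XL665 acceptor anti-tag antibodies | times = compound-protein-antibody incubation 4 h at 22.5 °C | signal = TR-FRET, excitation 340 nm, emission 617 and 671 nm | measure = percent inhibition of core106 dimerization signal | controls = wells lacking GST-core106 and wells with excess unlabelled core106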
SUMO HTRF inh: inhibitors of in vitro SUMOylation cascade, primary screen, biochemical, HTRF, uHTS; SUMO-conjugating enzyme UBC9 (Homo sapiens), P63279; HTRF SUMOylation assay, SAE1/SAE2 + UBC9; inhibition, % at 35 µM; actives 0.36% (n = 290,000); in the data active = inhibition above about 50%, passing the limit was not always enough
Target sequence (P63279 whole entry, looked up): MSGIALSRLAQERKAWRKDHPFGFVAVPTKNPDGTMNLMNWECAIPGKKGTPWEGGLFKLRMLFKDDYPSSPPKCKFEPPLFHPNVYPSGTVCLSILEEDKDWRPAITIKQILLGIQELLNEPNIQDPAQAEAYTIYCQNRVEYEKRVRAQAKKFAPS
IMP-1 inh-2: IMP-1 metallo-beta-lactamase inhibitors, confirmation, selectivity assay for selective VIM-2 inhibitor project, biochemical, epi-absorbance readout, triplicate; shares compounds with VIM-2 inhibitor; purified IMP-1, nitrocefin hydrolysis, epi-absorbance fluorescence; inhibition, % at 5.6 µM; 1,300 tested, under 10 active; call rule not given here
VIM-2 FRET inh: VIM-2 inhibitors in FRET format, confirmation, artefact control for selective VIM-2 inhibitor project, biochemical, epi-absorbance artifact exclusion; shares compounds with VIM-2 inhibitor; purified VIM-2, CCF2 FRET substrate hydrolysis; inhibition, % at 5.6 µM; actives 23% (n = 1,300); AID 1857, 2009;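 active = inhibition above the mean of all tested compounds plus 3 SD, cut at about 19% in these data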
TEM-1 counter: TEM-1 serine beta-lactamase inhibitors, counter-screen for VIM-2 inhibitor project, biochemical, epi-absorbance, HTS. Purified TEM-1, nitrocefin hydrolysis, epi-absorbance fluorescence. actives 3% (n = 1,300). inhibition, % at 5.6 µM. shares compounds with VIM-2 inhibitor;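 active = inhibition above that campaign's mean inhibition plus 3 SD, cut at about 0.46% in these data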
Target sequence (P62593 whole entry, looked up): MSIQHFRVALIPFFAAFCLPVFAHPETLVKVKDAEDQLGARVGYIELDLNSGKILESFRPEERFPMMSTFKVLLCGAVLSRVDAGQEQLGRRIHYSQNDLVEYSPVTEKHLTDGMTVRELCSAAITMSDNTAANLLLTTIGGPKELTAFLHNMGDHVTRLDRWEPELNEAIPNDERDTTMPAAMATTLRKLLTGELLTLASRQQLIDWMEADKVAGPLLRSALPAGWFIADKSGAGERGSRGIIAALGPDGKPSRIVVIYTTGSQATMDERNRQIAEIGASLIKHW
VIM-2 confirm 2: VIM-2 metallo-beta-lactamase inhibitors, confirmation, biochemical, epi-absorbance, hits shared with IMP-1 screen. inhibition, % at 5.6 µM. purified VIM-2, nitrocefin hydrolysis. actives 96% (n = 1,300). AID 2187, 2009. shares compounds with VIM-2 inhibitor;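 active = inhibition of the VIM-2 beta-lactamase enzyme above about 11% from the earlier first-round screen, limit read from the data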
Numbers stand for hits; . = inactive; / = not tested or not shown. An excerpt weighted towards active compounds, which were near 3.1% of everything screened.

SMILES | PHOSPHO1 inh | VIM-2 inhibitor | IMP-1 inh-1 | HCV NS3 hel inh | HCV core dimer | SUMO HTRF inh | IMP-1 inh-2 | VIM-2 FRET inh | TEM-1 counter | VIM-2 confirm 2
CN1CCN(c2ccc(Nc3ccnc4cc(Cl)ccc34)cc2)CC1 | / | 87 | . | . | . | . | . | . | . | 88
COc1cc(/C=N/N(C)C2=NS(=O)(=O)c3ccccc32)cc(OC)c1OC | . | 32 | . | . | . | . | . | . | . | 35
Cc1cccn2c(=O)c3cc(C(=O)NCC(C)C)sc3nc12 | . | 14 | . | . | . | . | . | . | . | 23
Clc1ccc(-c2nnc3sc(-c4ccccn4)nn23)cc1 | . | . | . | . | / | . | / | / | / | /
COc1ccc(OC)c(CNC(=O)c2nn(C)c3c2CS(=O)(=O)c2ccccc2-3)c1 | . | . | . | . | . | . | / | / | / | /
CC1CC(C)CN(CCCNS(=O)(=O)c2ccc3c(c2)CCN3C(=O)C2CC2)C1 (stereo unspecified) | . | 12 | . | . | . | . | . | . | . | 8.9
O=C(NCCN1CCOCC1)C1CCN(c2ncnc3c2sc2cccc(F)c23)CC1 | . | 23 | . | . | . | . | . | . | . | 37
CNC(C)C#Cc1ccc2c(=O)c3c(OC)cccc3oc2c1 (stereo unspecified) | . | 14 | . | . | . | . | . | . | . | 31
COc1ccccc1Oc1coc2cc(O)ccc2c1=O | . | . | . | . | . | . | / | / | / | /
O=c1[nH]ncn1-c1ccccc1C(F)(F)F | . | . | . | . | . | . | / | / | / | /
Cc1cc(NCCCOC(C)C)n2c(nc3ccccc32)c1C#N | . | 30 | . | . | . | . | . | . | . | 37
O=C1N=C(c2ccccc2)C(c2ccccc2)N1 (stereo unspecified) | . | 15 | . | . | . | . | . | . | . | 51
CCOC(=O)N1CCN(S(=O)(=O)c2ccc(C(=O)Nc3sc4c(c3C(=O)OC)CCN(C)C4)cc2)CC1 | . | 77 | . | . | . | . | . | . | . | 82
CCC(C)(C)C1CCC(=NNC(=S)Nc2ccccc2)CC1 (stereo unspecified) | . | . | . | . | . | . | / | / | / | /
Cc1cc(CN(C)C(=O)c2cc(COc3ccc4ncccc4c3)on2)on1 | . | . | . | . | . | . | / | / | / | /
CCc1ccc(/C=C/C(=O)c2cc(Br)ccc(=O)c2O)cc1 | . | . | . | . | . | . | / | / | / | /
CCN(CC(=O)Nc1ccc(N2CCOCC2)cc1)CC(=O)NC(C)(C)C | . | . | . | . | . | . | / | / | / | /
Cc1nc(C)c(-c2csc(Nc3ccc(N)cc3)n2)s1 | / | . | . | . | . | . | / | / | / | /
CCOCCCNC(=O)c1cc2c(=O)n3cccc(C)c3nc2s1 | . | 16 | . | . | . | . | . | . | . | 31
CCCN(CCC)C(=O)c1cc2c(=O)n3cccc(C)c3nc2s1 | . | 12 | . | . | . | . | . | . | . | 17
Cc1oc2ccc(Br)cc2c(=O)c1-c1nn[nH]n1 | . | 21 | . | . | . | . | . | 41 | 4.2 | 27
c1cncc(Nc2nc(-c3cccnc3)cs2)c1 | . | 12 | . | . | . | . | . | . | . | 41
Cc1c(OCC(=O)NCCCN2CCCC2=O)ccc2c3c(c(=O)oc12)CCCC3 | . | 12 | . | . | . | . | . | . | . | 21
C=CCn1c(=O)n2ncnc2c2c3c(sc21)CCCC3 | . | 15 | . | . | . | . | . | . | . | 39
O=C1C2C3C=CC(C4CC34)C2C(=O)N1/N=C/c1ccc(-c2ccc([N+](=O)[O-])cc2)o1 (stereo unspecified) | . | . | . | . | . | . | / | / | / | /
SMILES | PHOSPHO1 inh | VIM-2 inhibitor | IMP-1 inh-1 | HCV NS3 hel inh | HCV core dimer | SUMO HTRF inh | IMP-1 inh-2 | VIM-2 FRET inh | TEM-1 counter | VIM-2 confirm 2
Cc1cc(NCC2CCCO2)n2c(nc3ccccc32)c1C#N (stereo unspecified) | . | 13 | . | . | . | . | . | . | . | 38
Cc1ccc(-n2cccc2/C=C2/NC(=O)N(CC(=O)Nc3cccc(C)c3)C2=O)cc1 | . | . | . | . | . | . | / | / | / | /
COc1cccc(CN(C(=O)/C=C/c2ccc(Cl)cc2)C2CCS(=O)(=O)C2)c1 (stereo unspecified) | . | . | . | . | . | . | / | / | / | /
CCOc1cccc(C(=O)NNC(=O)C2C3C=CC(C3)C2C(=O)O)c1 (stereo unspecified) | . | . | . | . | . | . | / | / | / | /
Cc1cc(=O)oc2c(C)c(OC(C)C(=O)NC(Cc3c[nH]c4ccc(O)cc34)C(=O)O)ccc12 (stereo unspecified) | . | . | . | . | . | . | / | / | / | /
CN(C)S(=O)(=O)c1cccc(NC(=S)N/N=C/C2CC=CCC2)c1 (stereo unspecified) | . | 71 | . | . | . | . | . | 83 | . | 76
Cc1cccn2c(=O)c3cc(C(=O)NCCCOC(C)C)sc3nc12 | . | 18 | . | . | . | . | . | . | . | 26
Cc1cc(C)c2nc3nc(C)c(C)cc3c(N)c2c1 | . | 18 | . | . | / | . | . | . | . | 29
O=C(O)c1cccc2c1C(=O)c1ccccc1-2 | . | 14 | . | . | . | . | . | 31 | . | 17
COc1ccc2c(c1)oc(=O)c1ccccc12 | . | 8.3 | . | . | . | . | . | . | . | 15
COc1ccc(C2CC(c3ccccc3)=NN2C(=O)COC(=O)C2(C)CC2(Cl)Cl)cc1 (stereo unspecified) | . | . | . | . | . | . | / | / | / | /
O=C(NCC1CCCO1)c1cccc(S(=O)(=O)NCc2ccccc2)c1 (stereo unspecified) | . | . | . | . | . | . | / | / | / | /
CN(C)S(=O)(=O)c1cccc(NC(=S)NN=C(Cc2ccccc2)Cc2ccccc2)c1 | . | 15 | . | . | . | . | . | . | . | .
COc1cc2c(cc1OC)C(C)N(C(=O)c1nccnc1C(=O)O)CC2 (stereo unspecified) | . | 20 | . | . | . | . | . | 43 | . | 33
COc1cccc(-c2ccc(-c3noc(-c4ccccc4F)n3)c(OC)n2)c1 | . | . | . | . | . | . | / | / | / | /
